In paper PMC3607822 (The Journal of General Physiology, 2013):

Experiments:
[1] = target: T1, CNGA3 C7K/R-A (K624A, K629A, R643A, R646A, K657A, K659A, R661A) channels (Homo sapiens, UniProt Q16281, K624A/K629A/K657A/K659A/R643A/R646A/R661A); assay: Inside-out patch clamp, CNGA3 C7K/R-A; type: biochemical
T1 sequence (Q16281 1-694 K624A/K629A/R643A/R646A/K657A/K659A/R661A): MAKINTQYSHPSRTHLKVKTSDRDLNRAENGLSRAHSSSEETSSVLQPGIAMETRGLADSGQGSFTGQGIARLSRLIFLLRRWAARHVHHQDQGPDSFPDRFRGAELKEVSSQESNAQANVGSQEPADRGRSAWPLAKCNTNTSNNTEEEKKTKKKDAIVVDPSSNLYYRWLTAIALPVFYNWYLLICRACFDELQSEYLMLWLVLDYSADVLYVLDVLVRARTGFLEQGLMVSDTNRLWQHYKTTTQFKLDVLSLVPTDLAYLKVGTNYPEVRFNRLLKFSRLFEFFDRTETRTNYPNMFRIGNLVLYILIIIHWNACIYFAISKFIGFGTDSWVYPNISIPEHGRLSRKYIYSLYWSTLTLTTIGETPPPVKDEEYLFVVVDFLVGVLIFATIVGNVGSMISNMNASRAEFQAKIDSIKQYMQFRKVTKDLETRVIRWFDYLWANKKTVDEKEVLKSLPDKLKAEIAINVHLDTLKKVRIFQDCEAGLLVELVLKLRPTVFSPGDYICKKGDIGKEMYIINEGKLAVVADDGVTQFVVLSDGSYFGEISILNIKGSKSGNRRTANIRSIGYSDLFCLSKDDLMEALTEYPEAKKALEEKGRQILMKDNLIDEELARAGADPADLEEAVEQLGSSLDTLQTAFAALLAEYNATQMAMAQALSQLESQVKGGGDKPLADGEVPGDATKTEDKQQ

[2] = target: CNGA3 ΔN (2-156), 613X channels (Homo sapiens, UniProt Q16281); assay: Inside-out patch clamp, CNGA3 ΔN; type: biochemical
[3] = target: CNGA3 N7R-A (R72A, R75A, R81A, R82A, R86A, R101A, R103A) channels (Homo sapiens, UniProt Q16281, R101A/R103A/R72A/R75A/R81A/R82A/R86A); assay: Inside-out patch clamp, CNGA3 N7R-A; type: biochemical
[4] = target: CNGA3 ΔN (2-156) channels (Homo sapiens, UniProt Q16281); assay: Inside-out patch clamp, CNGA3 ΔN; type: biochemical
[5] = tested on: tandem A3//N7R-A,613X heterodimer channels; assay: Inside-out patch clamp, A3 WT//A3 N7R-A,613X tandem dimers; type: biochemical, human; settings: from K1/2 and h before and after PIP3
[6] = target: CNGA3 with CNGB1 channels (Homo sapiens, UniProt Q14028+Q16281); assay: Inside-out patch clamp, CNGA3 with CNGB1; type: biochemical; settings: 1 µM PIP3
Summary of the method: (§1)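 Subunit cRNAs (~20 ng, B in excess over A) injected into stage IV Xenopus oocytes; inside-out patches 2–7 d later, 20–22°C, symmetric 130 mM NaCl, 0.2 mM EDTA, 3 mM Hepes pH 7.2. Heteromer formation checked by 25 µM l-cis-diltiazem with 1 mM cGMP. diC8 phosphoinositides applied intracellularly in phosphatase-inhibitor cocktail. cGMP dose–response at +80 mV, leak-subtracted, Hill fit before/after for K1/2; mean ± SEM.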

[7] = target: A2ΔN+B1 channels (UniProt Q00195+Q14028, DEL61-90); assay: Inside-out patch clamp, A2ΔN+B1; type: biochemical, rat, human; settings: 1 µM PIP3
Summary of the method: as §1

[8] = target: CNGA1 homomeric channels (Bos taurus, UniProt Q00194); assay: Inside-out patch clamp, homomeric CNGA1; type: biochemical, bovine; settings: PIP3 or PIP2 application
[9] = tested on: PA-LP+RR-QQ CNGA3 channels; assay: Inside-out patch clamp, coexpression of A3 PA-LP with A3 RR-QQ; type: biochemical, human; settings: 1 µM PIP3
[10] = read-out: K1/2 cGMP, +80 mV, no PIPn

CNGA1 homomeric channels, sequence (Q00194 whole entry): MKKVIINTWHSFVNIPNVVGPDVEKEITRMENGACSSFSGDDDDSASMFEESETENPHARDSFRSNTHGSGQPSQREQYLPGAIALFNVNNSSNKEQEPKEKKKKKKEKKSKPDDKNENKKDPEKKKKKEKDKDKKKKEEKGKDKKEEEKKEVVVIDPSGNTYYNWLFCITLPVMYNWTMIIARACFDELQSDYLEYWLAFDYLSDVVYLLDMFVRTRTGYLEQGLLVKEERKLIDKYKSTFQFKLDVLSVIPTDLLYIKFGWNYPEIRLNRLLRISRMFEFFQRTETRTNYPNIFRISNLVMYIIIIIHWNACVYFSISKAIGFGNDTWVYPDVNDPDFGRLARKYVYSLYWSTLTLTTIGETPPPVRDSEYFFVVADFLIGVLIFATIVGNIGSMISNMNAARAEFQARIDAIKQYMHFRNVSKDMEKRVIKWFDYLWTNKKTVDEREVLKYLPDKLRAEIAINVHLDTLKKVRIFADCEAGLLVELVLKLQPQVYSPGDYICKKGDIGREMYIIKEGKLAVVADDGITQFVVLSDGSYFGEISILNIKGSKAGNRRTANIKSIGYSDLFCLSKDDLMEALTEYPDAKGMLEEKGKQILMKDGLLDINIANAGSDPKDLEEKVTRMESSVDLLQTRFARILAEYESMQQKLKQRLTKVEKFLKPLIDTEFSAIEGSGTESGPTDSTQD

Hill coefficient ([1]; cGMP activation)	EC50 [1, 10] [µM]	Po max cGMP ([1]; saturating cGMP)	Hill coefficient ([2]; cGMP activation)	EC50 [2, 10] [µM]	Hill coefficient ([3]; cGMP activation)	EC50 [3, 10] [µM]	Hill coefficient ([4]; cGMP activation)	EC50 [4, 10] [µM]	regulation of K1/2 cGMP by PIP3 [6]	regulation of K1/2 cGMP by PIP3 [7]	effect on relative cAMP efficacy [8]	Compound	change in the energetics of channel opening produced by PIP3 (ΔΔG) [5] [kcal/mol]	Imax cAMP/cGMP (PIP3/control) [9]
2.00 ± 0.00 (6)	9.37 ± 0.29	0.92 ± 0.01 (4)	1.66 ± 0.10 (6)	15.8 ± 2.8	1.59 ± 0.18 (4)	8.89 ± 1.15	1.77 ± 0.07 (9)	9.16 ± 0.65	–	–	–	Nc1nc2c(ncn2[C@@H]2O[C@@H]3COP(=O)(O)O[C@H]3[C@H]2O)c(=O)[nH]1 [cGMP, cyclic guanosine monophosphate]	–	–
–	–	–	–	–	–	–	–	–	PIP3-sensitive	insensitive to regulation by PIP3	decreased relative cAMP efficacy	phosphatidylinositol (3,4,5)-trisphosphate [PIP3]	1.29 ± 0.08	1.67 ± 0.06
